# Activity calls are given as the source filed them. The calls are words filed in the database; no cut-off is given here.
# Legend:
# Rattus norvegicus [1] = species: Rattus norvegicus; experiment: Anti-diabetic activity against STZ-induced diabetic Wistar rat model assessed as increase increase in number of eosinophils level; type: functional, organism-based
# How it was run: (§1)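 STZ-diabetic Wistar rats in six groups (normal, vehicle 0.5% CMC oral, STZ, STZ + test compounds, STZ + pioglitazone); oral treatment started day 14 after STZ on day 1. Markers measured in serum, pancreatic homogenate or whole blood, as named in each line. Groups compared by one-way ANOVA.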
# Rattus norvegicus [2] = species: Rattus norvegicus; experiment: Anti-diabetic activity against STZ-induced diabetic Wistar rat model assessed as increase increase in number of monocytes level; type: functional, organism-based; how it was run: as §1
# Rattus norvegicus [3] = species: Rattus norvegicus; experiment: Anti-diabetic activity against STZ-induced diabetic Wistar rat model assessed as alteration in kidney morphology […] by H and E staining based analysis; type: functional, organism-based
# How it was run: (§2)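 Pancreas, liver and kidney from STZ-diabetic rats treated as in the in vivo schedule. Sections stained with haematoxylin and eosin and examined by light microscopy at 40× (50 μm scale bar). Islet boundaries, β-cells, central vein, sinusoids, trabeculae, and tubular necrosis or swelling were scored.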
# Rattus norvegicus [4] = experiment: Anti-diabetic activity against STZ-induced diabetic Wistar rat model assessed as decrease in dilatation of central vein at 10 mg/kg, po by H and E staining based analysis
# Rattus norvegicus [5] = species: Rattus norvegicus; experiment: Anti-diabetic activity against STZ-induced diabetic Wistar rat model assessed as improvement in pancreas islet morphology […] by H and E staining based analysis; type: functional, organism-based; how it was run: as §2
# Rattus norvegicus [6] = species: Rattus norvegicus; experiment: Anti-diabetic activity against STZ-induced diabetic Wistar rat model assessed as increase increase in number of white blood cell count level; type: functional, organism-based; how it was run: as §1
# PANC-1 [7] = experiment: Antioxidant activity in human PANC-1 cells assessed as decrease in high glucose induced ROS production by measuring minimum fractional index at 5 uM incubated for 24 hrs by DCFDA-staining based flow cytometry analysis; type: functional
# How it was run: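 PANC-1 cells (1 × 10⁵/well) grown 24 h at 37 °C, 5% CO₂, then pre-treated 1 h with 5 μM compound. Exposed to glucose (stated 10 μM) for 23 h. Stained with 10 μM DCFH-DA for 30 min at 37 °C, rinsed, and ROS read by flow cytometry as DCFDA/FITC mean fluorescence intensity.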
# PANC-1 [8] = experiment: (§3) Anti-diabetic activity against high glucose induced human PANC-1 cells assessed as decrease in glucose induced alpha-amylase expression by measuring by measuring minimum fractional index at 5 uM incubated for 23 hrs and measured after 24 hrs by flow cytometric analysis (reference value: 2887 +/- 95.87); type: functional
# Rattus norvegicus [9] = species: Rattus norvegicus; experiment: Anti-diabetic activity in high glucose induced alpha-amylase expression in fasted STZ-induced diabetic Wistar rat model assessed as alpha-amylase level in pancreas by measuring minimum fractional index incubated for 23 hrs and measured after 24 hrs by flow cytometric analysis (reference value: 2590 + 199.74); type: functional
# Rattus norvegicus [10] = experiment: Antidiabetic activity against streptozotocin-induced Wistar rat assessed as increase in PPAR-gamma level at 10 mg/kg, po administered for 21 days measured on day 35 by ELISA analysis; type: functional, organism-based; settings: time 35.0 day; how it was run: as §1
# Rattus norvegicus [11] = species: Rattus norvegicus; experiment: Anti-diabetic activity against STZ-induced diabetic Wistar rat model assessed as increase increase in number of basophils level; type: functional, organism-based; how it was run: as §1
# PANC-1 [12] = experiment: as §3, with “alpha-glucosidase” for “alpha-amylase”, “4361” for “2887”, “257.83)” for “95.87)”; type: functional
# Rattus norvegicus [13] = experiment: Antidiabetic activity against streptozotocin-induced Wistar rat assessed as reduction in serum ALP level at 10 mg/kg, po administered for 21 days measured on day 35; settings: time 35.0 day
# Rattus norvegicus [14] = species: Rattus norvegicus; experiment: Anti-diabetic activity against STZ-induced diabetic Wistar rat model assessed as reduced necrosis in pancreatic tissue […] by H and E staining based analysis; type: functional, organism-based; how it was run: as §2
# Rattus norvegicus [15] = species: Rattus norvegicus; experiment: Anti-diabetic activity against STZ-induced diabetic Wistar rat model assessed as increase beta-cells […] by H and E staining based analysis; type: functional, organism-based; how it was run: as §2
# Rattus norvegicus [16] = species: Rattus norvegicus; experiment: Anti-diabetic activity against STZ-induced diabetic Wistar rat model assessed as reduced in swelling […] by H and E staining based analysis; type: functional, organism-based; how it was run: as §2
# Rattus norvegicus [17] = species: Rattus norvegicus; experiment: Anti-diabetic activity against STZ-induced diabetic Wistar rat model assessed as increase in number of trabeculae cells […] by H and E staining based analysis; type: functional, organism-based; how it was run: as §2
# Rattus norvegicus [18] = species: Rattus norvegicus; experiment: Anti-diabetic activity against STZ-induced diabetic Wistar rat model assessed as clear boundaries in pancreatic islet […] by H and E staining based analysis; type: functional, organism-based; how it was run: as §2
SMILES,Activity (Rattus norvegicus [1]),Activity (Rattus norvegicus [2]),Activity (Rattus norvegicus [3]),Activity (Rattus norvegicus [4]),Activity (Rattus norvegicus [5]),Activity (Rattus norvegicus [6]),Activity_index (PANC-1 [7]),Activity_index (PANC-1 [8]),Activity index (Rattus norvegicus [9]),Activity (Rattus norvegicus [10]),Activity (Rattus norvegicus [11]),Activity_index (PANC-1 [12]),Activity (Rattus norvegicus [13]),Activity (Rattus norvegicus [14]),Activity (Rattus norvegicus [15]),Activity (Rattus norvegicus [16]),Activity (Rattus norvegicus [17]),Activity (Rattus norvegicus [18])
C=CCOc1ccc(/C=C2\SC(=O)N(Cc3cccc([N+](=O)[O-])c3)C2=O)cc1OCC,Active,Active,Active,Active,Active,Active,97.6,797,676,Active,Active,2242,Active,–,–,–,–,–
C#CCOc1ccc(/C=C2\SC(=O)N(Cc3cccc([N+](=O)[O-])c3)C2=O)cc1OCC,Active,Active,–,–,–,Active,85.2,109,2250,Active,Active,752,Active,Active,Active,Active,Active,Active
